Data published in ChEMBL document CHEMBL3297645, “Discovery of TD-4306, a long-acting β2-agonist for the treatment of asthma and COPD” (Bioorg Med Chem Lett, 2014).
The source made the active and inactive calls. The rule behind the calls is not given here.

What was measured:
Homo sapiens [1] = species: Homo sapiens; assay: Selectivity ratio of Ki for human beta1 adrenergic receptor to Ki for human beta2 adrenergic receptor
Outline: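 Competition binding used [3H]dihydroalprenolol as tracer on plasma membranes from cells expressing recombinant human β1- or β2-adrenoceptors. Selectivity is the ratio β1 Ki/β2 Ki.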

[2] = target: Beta-3 adrenergic receptor (Homo sapiens, UniProt P13945); assay: Agonist activity at human beta3 adrenergic receptor expressed in cells by cAMP accumulation assay; format: functional, cell-based
Beta-3 adrenergic receptor, sequence (P13945 whole entry): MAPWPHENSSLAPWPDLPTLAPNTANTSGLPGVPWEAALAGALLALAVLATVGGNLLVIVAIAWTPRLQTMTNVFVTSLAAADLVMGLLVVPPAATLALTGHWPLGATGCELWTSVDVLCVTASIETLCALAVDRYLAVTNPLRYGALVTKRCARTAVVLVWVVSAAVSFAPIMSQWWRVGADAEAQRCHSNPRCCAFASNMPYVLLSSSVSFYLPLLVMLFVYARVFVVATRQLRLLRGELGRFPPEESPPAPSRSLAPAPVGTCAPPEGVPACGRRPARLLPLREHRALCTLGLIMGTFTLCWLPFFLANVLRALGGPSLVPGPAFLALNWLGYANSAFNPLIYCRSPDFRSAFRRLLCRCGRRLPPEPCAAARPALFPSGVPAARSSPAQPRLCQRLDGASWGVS
Outline: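 cAMP accumulation read-out in a recombinant cell line heterologously expressing the human β3-adrenoceptor.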

[3] = target: T1, Beta-2 adrenergic receptor (Homo sapiens, UniProt P07550); assay: Agonist activity at human beta2 adrenergic receptor expressed in cells by cAMP accumulation assay; format: functional, cell-based
T1 sequence (P07550 whole entry): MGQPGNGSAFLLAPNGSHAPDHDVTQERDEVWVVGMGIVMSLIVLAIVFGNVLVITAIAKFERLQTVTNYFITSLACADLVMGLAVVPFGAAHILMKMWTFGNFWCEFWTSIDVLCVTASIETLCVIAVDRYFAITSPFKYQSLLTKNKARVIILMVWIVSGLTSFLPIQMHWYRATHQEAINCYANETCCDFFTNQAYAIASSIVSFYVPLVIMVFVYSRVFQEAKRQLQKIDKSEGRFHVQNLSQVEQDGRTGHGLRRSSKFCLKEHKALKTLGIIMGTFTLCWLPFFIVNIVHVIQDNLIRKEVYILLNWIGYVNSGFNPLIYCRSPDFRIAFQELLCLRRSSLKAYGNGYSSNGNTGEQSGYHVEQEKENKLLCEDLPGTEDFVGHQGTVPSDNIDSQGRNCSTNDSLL

[4] = target: Beta-1 adrenergic receptor (Homo sapiens, UniProt P08588); assay: Agonist activity at human beta1 adrenergic receptor expressed in cells by cAMP accumulation assay; format: functional, cell-based
Beta-1 adrenergic receptor, sequence (P08588 whole entry): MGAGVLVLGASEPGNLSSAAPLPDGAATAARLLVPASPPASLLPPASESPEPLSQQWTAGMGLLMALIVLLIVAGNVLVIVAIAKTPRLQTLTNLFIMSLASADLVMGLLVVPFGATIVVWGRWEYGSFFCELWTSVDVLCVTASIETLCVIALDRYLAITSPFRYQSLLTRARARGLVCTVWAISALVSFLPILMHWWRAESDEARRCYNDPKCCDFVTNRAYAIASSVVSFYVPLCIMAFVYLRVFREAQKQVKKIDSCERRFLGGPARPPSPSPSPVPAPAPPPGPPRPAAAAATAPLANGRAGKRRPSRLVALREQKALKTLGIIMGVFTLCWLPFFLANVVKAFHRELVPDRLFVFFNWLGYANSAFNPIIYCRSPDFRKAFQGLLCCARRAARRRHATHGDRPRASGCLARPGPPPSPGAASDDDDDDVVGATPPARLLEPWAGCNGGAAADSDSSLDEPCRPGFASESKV

[5] = target: T1, Beta-2 adrenergic receptor; assay: Agonist activity at human beta2 adrenergic receptor in human BEAS-2B cells by cAMP accumulation assay; format: functional, cell-based
[6] = target: T1, Beta-2 adrenergic receptor; assay: Displacement of [3H]dihydroalprenolol from human beta2 adrenergic receptor expressing cell membrane by competition binding assay
Cavia porcellus [7] = assay: Bronchoprotection activity against acetylcholine-induced guinea pig bronchoconstriction model at 1 to 100 ug/ml administered as nebulized dosing measured after 72 hrs; format: functional, organism-based
Outline: (§1)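 Guinea pigs received the compound by nebulizer, and testing took place 72 h after treatment. Pulmonary resistance was measured by head-out plethysmograph in anesthetized, spontaneously breathing animals. Bronchoconstriction was induced by increasing intravenous acetylcholine doses. The ACh dose doubling baseline resistance (PD2) was calculated.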

[8] = Dissociation constant, pKa of the compound; format: physicochemical
[9] = Clearance in rat; format: ADME, organism-based; conditions: in vivo
[10] = Clearance in dog; format: ADME, organism-based, Canis lupus familiaris; conditions: in vivo
[11] = Oral bioavailability in dog; format: ADME, organism-based, Canis lupus familiaris; conditions: in vivo
hERG (KCNH2) = hERG (KCNH2) (Homo sapiens, UniProt Q12809); assay: Inhibition of human ERG at 40 nM
hERG (KCNH2), sequence (Q12809 whole entry): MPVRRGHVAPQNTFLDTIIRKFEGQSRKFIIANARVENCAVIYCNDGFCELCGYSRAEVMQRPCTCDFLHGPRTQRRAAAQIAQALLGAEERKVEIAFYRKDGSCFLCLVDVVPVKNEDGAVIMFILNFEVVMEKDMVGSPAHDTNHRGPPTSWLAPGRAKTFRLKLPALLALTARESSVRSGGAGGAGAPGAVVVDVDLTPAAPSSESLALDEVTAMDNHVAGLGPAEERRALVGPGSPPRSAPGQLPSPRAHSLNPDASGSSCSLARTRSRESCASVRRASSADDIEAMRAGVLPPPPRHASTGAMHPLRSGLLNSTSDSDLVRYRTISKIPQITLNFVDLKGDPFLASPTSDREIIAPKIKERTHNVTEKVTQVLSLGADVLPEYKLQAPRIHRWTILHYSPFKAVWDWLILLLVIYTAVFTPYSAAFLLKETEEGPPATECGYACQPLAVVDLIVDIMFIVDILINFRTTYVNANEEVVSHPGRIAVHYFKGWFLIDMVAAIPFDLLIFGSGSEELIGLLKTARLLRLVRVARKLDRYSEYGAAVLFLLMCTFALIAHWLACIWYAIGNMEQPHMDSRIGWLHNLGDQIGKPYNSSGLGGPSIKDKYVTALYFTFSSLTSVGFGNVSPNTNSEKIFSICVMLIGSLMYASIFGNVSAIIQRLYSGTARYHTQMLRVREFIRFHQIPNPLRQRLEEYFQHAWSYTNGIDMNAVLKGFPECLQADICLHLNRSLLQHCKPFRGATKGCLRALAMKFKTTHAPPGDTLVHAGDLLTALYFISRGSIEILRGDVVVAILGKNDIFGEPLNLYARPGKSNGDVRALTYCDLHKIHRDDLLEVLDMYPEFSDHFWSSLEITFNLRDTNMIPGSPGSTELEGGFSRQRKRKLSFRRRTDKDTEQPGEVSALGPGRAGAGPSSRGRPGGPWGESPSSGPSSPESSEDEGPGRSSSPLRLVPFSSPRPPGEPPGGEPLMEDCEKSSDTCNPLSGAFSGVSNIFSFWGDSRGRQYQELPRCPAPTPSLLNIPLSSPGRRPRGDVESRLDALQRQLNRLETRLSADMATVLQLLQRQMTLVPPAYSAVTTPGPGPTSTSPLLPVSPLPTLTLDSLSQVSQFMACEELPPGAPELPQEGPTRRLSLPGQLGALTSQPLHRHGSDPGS

Homo sapiens [12] = species: Homo sapiens; assay: Inhibition of muscarinic receptor (unknown origin) at 1 uM
Cavia porcellus [13] = assay: Bronchoprotection activity against acetylcholine-induced guinea pig bronchoconstriction model administered as nebulized dosing measured after 72 hrs; format: functional, organism-based; outline: as §1
Cavia porcellus [14] = assay: Bronchoprotection activity against acetylcholine-induced guinea pig bronchoconstriction model at >= 30 ug/ml administered as nebulized dosing measured after 72 hrs; format: functional, organism-based; outline: as §1
[15] = target: T2, Muscarinic acetylcholine receptor M2 (Homo sapiens, UniProt P08172); assay: Inhibition of muscarinic acetylcholine receptor M2 (unknown origin)
T2 sequence (P08172 whole entry): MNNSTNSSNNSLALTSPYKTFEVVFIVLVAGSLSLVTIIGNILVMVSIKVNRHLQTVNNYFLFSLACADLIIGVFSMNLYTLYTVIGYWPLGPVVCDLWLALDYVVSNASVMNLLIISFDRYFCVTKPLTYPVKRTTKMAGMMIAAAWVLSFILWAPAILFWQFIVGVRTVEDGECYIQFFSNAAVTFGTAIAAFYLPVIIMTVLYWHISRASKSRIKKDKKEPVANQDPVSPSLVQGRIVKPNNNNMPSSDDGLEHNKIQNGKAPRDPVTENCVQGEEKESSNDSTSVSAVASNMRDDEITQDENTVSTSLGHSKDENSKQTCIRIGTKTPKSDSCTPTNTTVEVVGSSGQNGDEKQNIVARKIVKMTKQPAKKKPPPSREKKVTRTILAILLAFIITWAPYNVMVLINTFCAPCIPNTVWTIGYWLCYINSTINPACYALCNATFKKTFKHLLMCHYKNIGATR

[16] = Oral bioavailability in rat; format: ADME, organism-based; conditions: in vivo

SMILES	Ratio Ki (Homo sapiens [1])	EC50 [2]	EC50 [3]	EC50 [4]	EC50 [5]	Ki [6]	Activity (Cavia porcellus [7])	pKa [8]	clearance [9]	clearance [10]	bioavailability [11]	inhibition at 0.04 µM (hERG (KCNH2))	inhibition (Homo sapiens [12])	Activity (Cavia porcellus [13])	Activity (Cavia porcellus [14])	Ki [15]	bioavailability [16]
COc1ccc(Nc2ccc(CCNC[C@H](O)c3ccc(O)c4[nH]c(=O)ccc34)cc2)cc1-c1ccc(CN)cc1	101	10 nM	0.1 nM	2.51 nM	0.501 nM	1.26 nM	Active	–	–	–	–	–	–	–	–	–	–
NCCOCCOc1ccc(Nc2ccc(CCNC[C@H](O)c3ccc(O)c4[nH]c(=O)ccc34)cc2)cc1	95	39.8 nM	0.158 nM	7.94 nM	0.631 nM	6.31 nM	–	–	–	–	–	–	–	–	–	–	–
CC(C)(C)OC(=O)NCCOc1ccc(Nc2ccc(CCNC[C@H](O)c3ccc(O)c4[nH]c(=O)ccc34)cc2)cc1	26	12.6 nM	0.501 nM	12.6 nM	2.51 nM	20 nM	–	–	–	–	–	–	–	–	–	–	–
O=C(NCCOc1ccc(Nc2ccc(CCNC[C@H](O)c3ccc(O)c4[nH]c(=O)ccc34)cc2)cc1)c1ccccc1	13	12.6 nM	0.501 nM	2 nM	1.58 nM	10 nM	–	–	–	–	–	–	–	–	–	–	–
COc1ccc(Nc2ccc(CCNC[C@H](O)c3ccc(O)c4[nH]c(=O)ccc34)cc2)cc1-c1cccc(CN)c1	146	25.1 nM	0.0794 nM	3.98 nM	0.316 nM	1.58 nM	Active	–	–	–	–	–	–	–	–	–	–
O=c1ccc2c([C@@H](O)CNCCc3ccc(Nc4ccc(OCCN5CCNCC5)cc4)cc3)ccc(O)c2[nH]1	116	39.8 nM	0.126 nM	10 nM	1.58 nM	10 nM	–	9.1	–	–	–	–	–	–	–	–	–
O=c1ccc2c([C@@H](O)CNCCc3ccc(Nc4ccc(OCCN5CCOCC5)cc4)cc3)ccc(O)c2[nH]1	41	50.1 nM	0.316 nM	12.6 nM	3.16 nM	20 nM	–	–	–	–	–	–	–	–	–	–	–
CC(C)(N)COc1ccc(Nc2ccc(CCNC[C@H](O)c3ccc(O)c4[nH]c(=O)ccc34)cc2)cc1	64	63.1 nM	0.0794 nM	6.31 nM	1 nM	6.31 nM	–	–	6.67 mL/min/kg	40 mL/min/kg	5%	7%	Active	Dose-dependent effect	Active	631 nM	1%
CCOc1ccc(Nc2ccc(CCNC[C@H](O)c3ccc(O)c4[nH]c(=O)ccc34)cc2)cc1	72	–	0.251 nM	–	2 nM	12.6 nM	–	–	–	–	–	–	–	inactive	–	–	–
O=CNc1cc([C@@H](O)CNCCc2ccc(NC[C@H](O)c3ccccc3)cc2)ccc1O [MILVETEROL]	2910	39.8 nM	–	–	–	–	–	–	–	–	–	–	–	–	–	–	–
CS(=O)(=O)N1CCN(CCOc2ccc(Nc3ccc(CCNC[C@H](O)c4ccc(O)c5[nH]c(=O)ccc45)cc3)cc2)CC1	30	31.6 nM	0.631 nM	7.94 nM	6.31 nM	31.6 nM	–	–	–	–	–	–	–	–	–	–	–
COc1ccc(Nc2ccc(CCNC[C@H](O)c3ccc(O)c4[nH]c(=O)ccc34)cc2)cc1-c1ccccc1	115	–	–	–	–	6.31 nM	Active	–	–	–	–	–	–	–	–	–	–
CC(C)(N)COc1ccc(Nc2ccc(CCNC[C@H](O)c3ccc(O)c4[nH]c(=O)ccc34)cc2)cc1-c1ccccc1	140	7.94 nM	0.0631 nM	1.58 nM	0.631 nM	1 nM	–	–	–	–	–	–	–	–	–	–	–
NCCCCOc1ccc(Nc2ccc(CCNC[C@H](O)c3ccc(O)c4[nH]c(=O)ccc34)cc2)cc1	85	39.8 nM	0.126 nM	7.94 nM	0.631 nM	5.01 nM	–	–	–	–	–	–	–	–	–	–	–
NCCCOc1ccc(Nc2ccc(CCNC[C@H](O)c3ccc(O)c4[nH]c(=O)ccc34)cc2)cc1	95	39.8 nM	0.158 nM	7.94 nM	0.631 nM	5.01 nM	–	–	–	–	–	–	–	–	–	–	–
CC(C)(N)COc1ccc(Nc2ccc(CCNC[C@H](O)c3ccc(O)c(NC=O)c3)cc2)cc1	94	39.8 nM	0.251 nM	6.31 nM	3.16 nM	25.1 nM	–	–	–	–	–	–	–	–	–	–	–
COc1ccc(Nc2ccc(CCNC[C@H](O)c3ccc(O)c4[nH]c(=O)ccc34)cc2)cc1-c1ccccc1CN	20	6.31 nM	0.126 nM	2.51 nM	0.794 nM	3.16 nM	–	–	–	–	–	–	–	–	–	–	–
NCCOc1ccc(Nc2ccc(CCNC[C@H](O)c3ccc(O)c4[nH]c(=O)ccc34)cc2)cc1	64	39.8 nM	0.1 nM	7.94 nM	0.501 nM	6.31 nM	–	–	–	–	–	–	–	–	–	–	–
